The source of these data is ChEMBL document CHEMBL2375290, “Nonclassical antifolates, part 3: synthesis, biological evaluation and molecular modeling study of some new 2-heteroarylthio-quinazolin-4-ones” (Eur J Med Chem, 2013).

Values after ≈ are worked out from the molar mass of the structure shown.

The subject of experiment [1] is Escherichia coli. Kind of experiment: Antimicrobial activity against Escherichia coli at 200 ug after 24 hrs by agar disc diffusion method. The class given is functional. Particulars: read-out: DIZ. For orientation: Agar diffusion results depend on both activity and mobility in agar.
In experiment [2] the test system is Staphylococcus aureus. Kind of experiment: Antimicrobial activity against Staphylococcus aureus at 200 ug after 24 hrs by agar disc diffusion method. As to conditions: read-out: DIZ. It counts as functional.
In experiment [3] the test system is Pseudomonas aeruginosa. Description: Antimicrobial activity against Pseudomonas aeruginosa at 200 ug after 24 hrs by agar disc diffusion method. It counts as functional. As to conditions: read-out: DIZ.
The subject of experiment [4] is Micrococcus luteus. Description: Antimicrobial activity against Micrococcus luteus at 200 ug after 24 hrs by agar disc diffusion method. The class given is functional. Particulars: read-out: DIZ.
The target in experiment [5] is T1, Dihydrofolate reductase (Bos taurus, UniProt P00376).
T1 sequence (P00376 whole entry): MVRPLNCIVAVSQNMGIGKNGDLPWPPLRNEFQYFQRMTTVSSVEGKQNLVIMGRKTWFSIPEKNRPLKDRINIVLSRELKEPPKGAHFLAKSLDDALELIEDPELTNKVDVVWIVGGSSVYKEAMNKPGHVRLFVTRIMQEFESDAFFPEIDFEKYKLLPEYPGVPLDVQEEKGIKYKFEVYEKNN
Description: Inhibition of bovine DHFR after 2 mins by spectrophotometry.

Experiment [6] concerns Bacillus subtilis. Kind of experiment: Antimicrobial activity against Bacillus subtilis at 200 ug after 24 hrs by agar disc diffusion method. The class given is functional. As to conditions: read-out: DIZ.
Experiment [7] has as its system CAKI-1. Description: Cytotoxicity against human Caki1 cells at 10 uM after 48 hrs by coulter counter analysis. It counts as functional. As to conditions: CAKI-1, 48 h, read-out: GI.
Experiment [8] can be described thus: Cytotoxicity against human EKVX cells at 10 uM after 48 hrs by coulter counter analysis. Particulars: read-out: GI. It counts as functional.
Experiment [9] deals with HL-60(TB). Description: Cytotoxicity against human HL-60(TB) cells at 10 uM after 48 hrs by coulter counter analysis. The class given is functional. Particulars: HL-60, 48 h, read-out: GI.
The subject of experiment [10] is LOX IMVI. Description: Cytotoxicity against human LOXIMVI cells at 10 uM after 48 hrs by coulter counter analysis. It counts as functional. Particulars: read-out: GI.
Experiment [11] has as its system A549. Kind of experiment: Cytotoxicity against human A549/ATCC cells at 10 uM after 48 hrs by coulter counter analysis. The class given is functional. As to conditions: A549, 48 h, read-out: GI.
Experiment [12] relates to SNB-75. Kind of experiment: Cytotoxicity against human SNB75 cells at 10 uM after 48 hrs by coulter counter analysis. It counts as functional. Particulars: SNB-75, 48 h, read-out: GI.
In experiment [13] the test system is NCI-H522. Description: Cytotoxicity against human NCI-H522 cells at 10 uM after 48 hrs by coulter counter analysis. It counts as functional. Particulars: NCI-H522, 48 h, read-out: GI.
Experiment [14] has as its system T47D. Description: Cytotoxicity against human T47D cells at 10 uM after 48 hrs by coulter counter analysis. It counts as functional. As to conditions: read-out: GI.
Experiment [15] relates to MDA-MB-231. Description: Cytotoxicity against human MDA-MB-231 cells at 10 uM after 48 hrs by coulter counter analysis. It counts as functional. As to conditions: MDA-MB-231, 48 h, read-out: GI.
The test system of experiment [16] is IGROV-1. Kind of experiment: Cytotoxicity against human IGROV1 cells at 10 uM after 48 hrs by coulter counter analysis. As to conditions: IGROV-1, 48 h, read-out: GI. The class given is functional.
Experiment [17] has as its system SF-295. Description: Cytotoxicity against human SF295 cells at 10 uM after 48 hrs by coulter counter analysis. It counts as functional. Particulars: SF-295, 48 h, read-out: GI.
Experiment [18] relates to MDA-MB-435. Kind of experiment: Cytotoxicity against human MDA-MB-435 cells at 10 uM after 48 hrs by coulter counter analysis. The class given is functional. As to conditions: MDA-MB-435, 48 h, read-out: GI.
Experiment [19] concerns NCI-H226. Kind of experiment: Cytotoxicity against human NCI-H226 cells at 10 uM after 48 hrs by coulter counter analysis. The class given is functional. As to conditions: NCI-H226, 48 h, read-out: GI.
The subject of experiment [20] is SN12C. Kind of experiment: Cytotoxicity against human SN12C cells at 10 uM after 48 hrs by coulter counter analysis. It counts as functional. As to conditions: read-out: GI.
The test system of experiment [21] is SK-MEL-5. Kind of experiment: Cytotoxicity against human SK-MEL-5 cells at 10 uM after 48 hrs by coulter counter analysis. It counts as functional. As to conditions: SK-MEL-5, 48 h, read-out: GI.
For experiment [22], the system named is RPMI-8226. Kind of experiment: Cytotoxicity against human RPMI8226 cells at 10 uM after 48 hrs by coulter counter analysis. It counts as functional. Particulars: RPMI-8226, 48 h, read-out: GI.
The subject of experiment [23] is MCF7. Kind of experiment: Cytotoxicity against human MCF7 cells at 10 uM after 48 hrs by coulter counter analysis. It counts as functional. As to conditions: MCF7, 48 h, read-out: GI.
In experiment [24] the test system is SNB-19. Description: Cytotoxicity against human SNB19 cells at 10 uM after 48 hrs by coulter counter analysis. It counts as functional. Particulars: SNB-19, 48 h, read-out: GI.
The test system of experiment [25] is OVCAR-4. Kind of experiment: Cytotoxicity against human OVCAR4 cells at 10 uM after 48 hrs by coulter counter analysis. It counts as functional. Particulars: OVCAR-4, 48 h, read-out: GI.
The test system of experiment [26] is A498. Description: Cytotoxicity against human A498 cells at 10 uM after 48 hrs by coulter counter analysis. The class given is functional. As to conditions: A498, 48 h, read-out: GI.
Experiment [27] relates to SR. Description: Cytotoxicity against human SR cells at 10 uM after 48 hrs by coulter counter analysis. It counts as functional. Particulars: read-out: GI.
Experiment [28] has as its system NCI-H23. Description: Cytotoxicity against human NCI-H23 cells at 10 uM after 48 hrs by coulter counter analysis. The class given is functional. As to conditions: NCI-H23, 48 h, read-out: GI.
The subject of experiment [29] is RXF 393. Kind of experiment: Cytotoxicity against human RXF393 cells at 10 uM after 48 hrs by coulter counter analysis. The class given is functional. Particulars: RXF 393, 48 h, read-out: GI.
The test system of experiment [30] is CCRF-CEM. Kind of experiment: Cytotoxicity against human CCRF-CEM cells at 10 uM after 48 hrs by coulter counter analysis. It counts as functional. As to conditions: read-out: GI.
For experiment [31], the system named is UO-31. Description: Cytotoxicity against human UO31 cells at 10 uM after 48 hrs by coulter counter analysis. It counts as functional. As to conditions: UO-31, 48 h, read-out: GI.
Experiment [32] relates to MOLT-4. Kind of experiment: Cytotoxicity against human MOLT4 cells at 10 uM after 48 hrs by coulter counter analysis. The class given is functional. Particulars: MOLT-4, 48 h, read-out: GI.
The nature of experiment [33]: Cytotoxicity against human NCI-ADR-RES cells at 10 uM after 48 hrs by coulter counter analysis. The class given is functional. As to conditions: read-out: GI.
The subject of experiment [34] is PC-3. Kind of experiment: Cytotoxicity against human PC3 cells at 10 uM after 48 hrs by coulter counter analysis. It counts as functional. As to conditions: PC-3, 48 h, read-out: GI.
Experiment [35] concerns UACC-62. Description: Cytotoxicity against human UACC62 cells at 10 uM after 48 hrs by coulter counter analysis. As to conditions: UACC-62, 48 h, read-out: GI. The class given is functional.
The subject of experiment [36] is Hs-578T. Description: Cytotoxicity against human Hs578T cells at 10 uM after 48 hrs by coulter counter analysis. The class given is functional. As to conditions: read-out: GI.
Experiment [37] has as its system Malme-3M. Description: Cytotoxicity against human MALME-3M cells at 10 uM after 48 hrs by coulter counter analysis. Particulars: read-out: GI. The class given is functional.
Experiment [38] has as its system Bacillus subtilis. Description: Antimicrobial activity against Bacillus subtilis after 24 hrs by micro-dilution susceptibility method. It counts as functional. In short, it runs like this: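 Broth microdilution in Müller-Hinton broth against S. aureus IFO 3060, B. subtilis IFO 3007, E. coli IFO 3301 and P. aeruginosa IFO 3448. These are the same standard strains used in the disc-diffusion primary screen. Compounds were solubilized in DMSO. MIC recorded as the minimal inhibitory concentration.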
On the technique in general: Broth dilution looks for growth in wells or tubes with falling amounts of substance.

As for `CCOC(=O)c1nc(N)sc1Sc1nc2cc(OC)c(OC)cc2c(=O)n1-c1ccccc1`, the zone of inhibition at 200 µg/disc in [1], in experiment [2], in experiment [3], in experiment [4] and in experiment [6] was 8 mm each time. The compound also had a concentration for half-maximal inhibition (IC50) in experiment [5] of 0.3 µM.
Turning to `Cc1ccc2nc(Sc3cnc(N)s3)n(Cc3ccccc3)c(=O)c2c1`, the inhibition of growth at 10 µM in experiment [7] is 30.3%; in experiment [8] it was 25.9%; in experiment [9], < 10%; in [10] it was 10.4%; in experiment [11], < 10%; in experiment [12], 20.4%. Also, the inhibition of growth at 10 µM is < 10% in [13]; < 10% in [14]; 15.2% in experiment [15]; 21.8% in [16]; 17.3% in experiment [17]; < 10% in [18]. For the same compound, the inhibition of growth at 10 µM in [19] was 19.9%; in experiment [20], < 10%; in experiment [21] it was < 10%; in experiment [22], 16.8%; in [23], 10.8%; in [24], < 10%. For the same compound, the inhibition of growth at 10 µM in experiment [25], in experiment [26], in experiment [27], in [28], in experiment [29] and in [30] was < 10% in each case. The inhibition of growth at 10 µM was 29.4% in [31]; < 10% in experiment [32]; < 10% in [33]; 22.6% in experiment [34]; 12.2% in [35]; < 10% in [36]. In experiment [37], the inhibition of growth at 10 µM came to 12.3%. Further, the zone of inhibition at 200 µg/disc in [1], in experiment [2], in experiment [3], in [4] and in [6] was 8 mm in each case. In addition, the half-maximal inhibitory concentration (IC50) in experiment [5] amounted to 1 µM.
Turning to `Cc1ccc2nc(Sc3cc([N+](=O)[O-])ccc3C(=O)O)n(-c3ccccc3)c(=O)c2c1`, the zone of inhibition at 200 µg/disc in experiment [1], in experiment [2], in experiment [3], in experiment [4] and in experiment [6] was 8 mm in each case. This compound also yielded a concentration for half-maximal inhibition (IC50) in [5] of 10 µM.
For `COc1cc2nc(Sc3cc([N+](=O)[O-])ccc3C(=O)O)n(Cc3ccccc3)c(=O)c2cc1OC`, the zone of inhibition at 200 µg/disc in [1] came to 8 mm; in experiment [2], 18 mm; in [3], 8 mm; in experiment [4], 8 mm; in experiment [6] it was 8 mm. Further, in experiment [5], the half-inhibitory concentration (IC50) turned out to be 3 µM.
Regarding `Cc1ccc2nc(Sc3cc([N+](=O)[O-])ccc3C(=O)O)n(Cc3ccccc3)c(=O)c2c1`, the zone of inhibition at 200 µg/disc in experiment [1], in experiment [2], in experiment [3], in experiment [4] and in experiment [6] was 8 mm each time. Moreover, 12 µM corresponded to half-maximal inhibition in experiment [5] (IC50).
With `CCOC(=O)c1nc(N)sc1Sc1nc2ccc(Cl)cc2c(=O)n1-c1ccccc1`, the zone of inhibition at 200 µg/disc in [1], in [2], in [3], in [4] and in [6] was 8 mm each time. Besides, half-maximal inhibition in [5] (IC50) required 3 µM.
Regarding `O=C(O)c1ccc([N+](=O)[O-])cc1Sc1nc2ccc(Cl)cc2c(=O)n1Cc1ccccc1`, the zone of inhibition at 200 µg/disc in experiment [1] turned out to be 8 mm; in experiment [2], 8 mm; in experiment [3], 8 mm; in [4], 8 mm; in [6], 15 mm. Besides, inhibition in experiment [5] was half-maximal at 8 µM (IC50).
As to `O=C(O)c1ccc([N+](=O)[O-])cc1Sc1nc2ccc(Cl)cc2c(=O)n1-c1ccccc1`, the zone of inhibition at 200 µg/disc in [1] was found to be 8 mm; in [2] it was 14 mm; in experiment [3] it was 8 mm; in experiment [4], 8 mm; in experiment [6] it was 20 mm. The IC50 in experiment [5] was 10 µM. In addition, in [38], it took 4 µg/mL (≈ 8.81 µM) to inhibit growth (MIC).
For `CCOC(=O)c1nc(N)sc1Sc1nc2cc(OC)c(OC)cc2c(=O)n1Cc1ccccc1`, the zone of inhibition at 200 µg/disc in [1] came out at 8 mm; in experiment [2], 18 mm; in [3], 8 mm; in experiment [4], 8 mm; in experiment [6], 20 mm. This compound also registered an IC50 in experiment [5] of 2 µM.

The term IC50 denotes the concentration at which inhibition is half-maximal. For orientation: MIC means the least concentration at which growth counts as inhibited. Low readings indicate inhibition by little substance, high ones a need for much substance.
